Source: PubChem (The Scripps Research Institute Molecular Screening Center)
NPY2 pot ag – NPY-Y2 potentiators or agonists, primary screen, cell-based. activation, % at 3.6 µM. actives 0.45% (n = 220,000). Neuropeptide Y receptor type 2 (Homo sapiens), P49146. cells expressing NPY-Y2, potentiator/agonist read-out; in the data active means activation above about 27%;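 further: cells stimulated with NPY near EC25 plus isoproterenol at EC100; 0% = vehicle plus submaximal agonist and 100% = vehicle plus saturating agonist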
NPY-Y1 antag – NPY-Y1 receptor antagonists, primary screen, cell-based. AID 1040, 2008. inhibition, % at 3.6 µM. actives 1% (n = 200,000). HEK293-CNG Y1 cells, membrane potential fluorescence; NPY at EC95, then isoproterenol;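 active means inhibition above the campaign mean inhibition of all tested compounds plus 3 SD, cut at about 20% in these data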;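 further: 0% = DMSO wells given NPY plus isoproterenol and 100% = isoproterenol alone without NPY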
Target sequence (P25929 whole entry, looked up): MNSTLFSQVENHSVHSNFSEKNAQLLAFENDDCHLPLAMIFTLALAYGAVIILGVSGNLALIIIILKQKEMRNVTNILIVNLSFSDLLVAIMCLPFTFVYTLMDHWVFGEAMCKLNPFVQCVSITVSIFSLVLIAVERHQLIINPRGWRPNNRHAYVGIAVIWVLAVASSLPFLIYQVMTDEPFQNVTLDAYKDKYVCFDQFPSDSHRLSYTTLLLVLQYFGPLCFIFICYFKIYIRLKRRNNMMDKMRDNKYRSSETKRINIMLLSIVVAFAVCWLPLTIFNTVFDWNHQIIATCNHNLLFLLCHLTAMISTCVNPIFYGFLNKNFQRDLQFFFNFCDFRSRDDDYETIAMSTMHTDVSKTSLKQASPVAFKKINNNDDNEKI
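Test system: HEK293 cells co-expressing NPY Y1 receptor and cyclic-nucleotide gated channel; Also added: NPY (25 nM), isoproterenol (1 µM), Ro 20-1724 (25 µM); Compound dosing: one concentration, 3.6 µM, in 0.4% DMSO; Timing: dye 3 h, compound 60 min room temperature, stimulation 45 min; Technique: Membrane-potential fluorescent dye readout.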
NPY-Y2 antag – NPY-Y2 receptor antagonists, primary screen, cell-based | actives 0.99% (n = 140,000) | inhibition, % at 2.7 µM | AID 793, 2007 | NPY-Y2 expressing cells, antagonist mode | Neuropeptide Y receptor type 2 (Homo sapiens), P49146; in the data active means inhibition above about 17%;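 further: 0% = vehicle with agonist challenge and 100% = reference antagonist with challenge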
NPY1 pot ag – NPY-Y1 receptor potentiators or agonists, primary screen, cell-based. Neuropeptide Y receptor type 1 (Homo sapiens), P25929. NPY-Y1 expressing cells, potentiator/agonist activation. activation, % at 3.6 µM. actives 0.37% (n = 220,000); in the data active means activation above about 33%, passing the limit was not always enough;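 further: cells stimulated with NPY at EC10 then isoproterenol at EC100; 0% = low agonist plus stimulus and 100% = saturating agonist plus stimulus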
NPY1 antag ctr – NPY-Y1 receptor antagonists, selectivity check, counter-screen for NPY-Y2 antagonist project, cell-based. AID 1256, 2008. shares compounds with NPY-Y2 antag. inhibition, % at 3.6 µM. actives 19% (n = 710). cell-based NPY-Y1 antagonism counterscreen; in the data active means inhibition above about 20%;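 further: cells challenged with NPY then isoproterenol with cAMP sensed through a CNG channel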
NPY2 antag conf – NPY-Y2 receptor antagonists, retest of hits, confirmation, HEK293-CNG cells, membrane potential fluorescence, triplicate; shares compounds with NPY-Y2 antag; HEK293 NPY-Y2 CNG channel; inhibition, % at 2.8 µM; actives 32% (n = 710); AID 1257, 2008;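 active means mean inhibition of triplicate wells above the hit cutoff set in the primary screen, cut at about 17% in these data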;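 further: 0% = DMSO with NPY challenge and 100% = BIIE0246 high control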
The depositor's hits bear a star; nt = no result given; ! = repeats disagree. The list is not random: actives were taken first. Their share in the collection is about 1.8%.

SMILES	NPY2 pot ag	NPY-Y1 antag	NPY-Y2 antag	NPY1 pot ag	NPY1 antag ctr	NPY2 antag conf
Cc1c(Nc2scc(-c3ccccc3)[n+]2-c2ccccc2)c(=O)n(-c2ccccc2)n1C	12	5	nt	22	nt	nt
CN(CC(=O)NCCc1ccccc1)S(=O)(=O)c1ccccc1	-5	3	nt	-8	nt	nt
Cc1ccc(C(=O)NC2c3ccccc3-c3ccccc32)cc1	-7	16	19*	5	12	11
CCc1nc(N(CC)CC)c2oc3ccccc3c2n1	-9	14	19*	-15	9	6
CCN(CC)S(=O)(=O)c1ccc(/C=C/C(=O)Nc2ccc(F)cc2F)cc1	4	0	4	18	nt	nt
O=C(NNc1nc2cc3c(cc2s1)OCO3)c1cccc(F)c1	3	5	3	6	nt	nt
CC(C)CN(C(=O)C(c1ccccc1)c1ccccc1)c1c(N)n(CC(C)C)c(=O)[nH]c1=O	-20	4	nt	-11	nt	nt
Cc1ccccc1OCCCSc1nc2ccccc2[nH]1	8	7	17*	-12	4	2
O=C(NC1CCCCCC1)c1c2c(nc3ccccc13)CCN(Cc1ccccc1)C2	-6	10	56*	6	81*	67*
CCOC(=O)Cn1nnc(-c2cccc(OC)c2)n1	-5	5	5	-20	nt	nt
CCOC(=O)c1c(C)oc2ccc(NS(=O)(=O)c3ccc4c5c(cccc35)C(=O)N4)cc12	-14	10	27*	-45	5	14
COc1ccccc1-n1cnnc1SCC(=O)c1ccc[nH]1	6	1	2	2	nt	nt
CC(=O)Nc1ccc(S(=O)(=O)N2CCN(c3cc(C)nc4ccccc34)CC2)cc1	14	6	-1	3	nt	nt
Nc1ncnc(Nc2ccc(F)cc2)n1	5	-3	0	-3	nt	nt
Cc1ccc(C(C(=O)NC2CCCCC2)N(Cc2ccco2)C(=O)Cc2c[nH]c3ccccc23)o1 (configuration not stated)	-5	14	19*	-5	13	11
CCOC(=O)N1CCC(N2CCCC(CO)(Cc3cccc(Cl)c3)C2)CC1 (configuration not stated)	3	6	nt	-8	nt	nt
COc1ccc(-n2c(-c3ccco3)nc3c(cnn3-c3ccccc3C)c2=O)cc1	-20	nt	nt	-1	nt	nt
CCOc1ccc2nc(NC(=O)CS(=O)(=O)c3ccc(C)cc3)sc2c1	-18	8	25*	-17	16	18*
CCN(CC)c1ccc(C(=O)OCC(=O)Nc2ccccc2-c2ccccc2)cc1	0	6	21*	-29	12	11
Cc1ccc2cccc(NC(=S)NC(=O)c3ccccc3)c2n1	-51	14	22*	-48	20*	43*
COc1cc(/C=N/NC(N)=S)ccc1OCC(=O)Nc1ccc(C)c(C)c1	-9	-2	-3	-6	nt	nt
Cn1c(=O)c2c(nc(CN3CCc4ccccc4C3)n2CCCO)n(C)c1=O	5	4	nt	-2	nt	nt
O=C(COC(=O)c1ccccc1Nc1cccc(C(F)(F)F)c1)NCc1ccco1	-3	-4	3	-40	nt	nt
COCCNC(=O)c1c[nH]c2ccc(S(=O)(=O)N3CCc4ccccc43)cc2c1=O	15	-9	nt	21	nt	nt
Cc1cccn2c(=O)c3cc(C#N)c(=O)n(CC4CCCO4)c3nc12 (configuration not stated)	-1	-1	-1	13	nt	nt
SMILES	NPY2 pot ag	NPY-Y1 antag	NPY-Y2 antag	NPY1 pot ag	NPY1 antag ctr	NPY2 antag conf
Cc1cc(Oc2ccc(-c3ccccc3)cc2)n2ncnc2n1	-5	4	20*	-1	0	3
CCOc1ccc(Oc2c(/C=N/NC(=O)C3CC3)c(C)nn2-c2ccccc2)cc1	-7	13	8	-39	nt	nt
O=C(C1=C(O)C(=O)N(CCc2ccccc2)C1c1cccnc1)c1ccco1 (configuration not stated)	-5	8	3	-8	nt	nt
Cc1ccc(-c2nc(=S)c3c(n2Cc2ccco2)CC(C)(C)OC3)cc1	1	17	18*	-12	21*	8
CCC(C)N(CC(=O)Nc1cccc(C)c1C)C(=O)CCl (configuration not stated)	-12	5	nt	-12	nt	nt
Cc1ccc(N(CC(=O)NCc2ccccc2Cl)S(=O)(=O)c2cccs2)cc1	1	14	22*	-7	4	8
COC(=O)C(NC(=O)c1ccc(Cl)cc1)(Nc1nc(C)cs1)C(F)(F)F (configuration not stated)	-18	1	1	-27	nt	nt
O=C1CN(CC(=O)Nc2cccc(Cl)c2Cl)c2ccccc2N1	3	2	nt	4	nt	nt
COc1ccc(S(=O)(=O)Nc2ccccc2OC)cc1NC(=O)CC1CC2CCC1C2 (configuration not stated)	5	-3	0	22	nt	nt
CCCC(c1nnnn1C1CCCC1)N1CCN(c2ccccc2F)CC1 (configuration not stated)	-17	14	18*	-3	18	4
COCCN(C(=O)C(C)C)c1nnc(-c2ccc(C)cc2)s1	-3	3	-1	19	nt	nt
Cc1cc(Cl)c(OCCCNCc2ccccc2)c(Br)c1	-14	14	18*	-50	17	23*
Cc1c(C(=O)NCc2ccc3c(c2)OCO3)oc2ccc(Br)cc12	-24	9	22*	-30	14	12
O=C(c1cnccn1)N1CCc2c([nH]c3ccccc23)C1c1cccc(Cl)c1 (configuration not stated)	11	6	nt	11	nt	nt
COc1ccc(-c2nc(C#N)c(NC(C)c3ccccc3)o2)cc1OC (configuration not stated)	-17	14	21*	4	17	34*
N#Cc1ccc(-c2cccnc2)nc1SCc1ccc(Cl)c(Cl)c1	10	4	27*	2	19	21*
CCCCCC(=O)NC(=S)Nc1ccc(Br)cc1C	-1	1	20*	13	10	19*
CCn1nc(C(=O)Nc2cccc3ccccc23)c(Cl)c1Cl	-19	15	18*	-34	11	11
CCOc1ccc(C(=O)NC(=S)Nc2ccc(N3CCCCC3)cc2)cc1[N+](=O)[O-]	-7	-1	29*	-12	78*	91*
CCCCNC(=O)c1onc(CSc2ccc(F)c(F)c2)c1C(=O)O	-19	14	23*	-9	14	12
Nc1ccc(N2CCCCC2)c(Cl)c1	-4	1	nt	2	nt	nt
c1ccc(CSc2nnc(-c3cccs3)n2Cc2ccco2)cc1	8	15	19*	6	11	10
